The subject of data set [1] is C=CC[C@@H]1/C=C(\C)C[C@H](C)C[C@H](OC)[C@H]2O[C@@](O)(C(=O)C(=O)N3CCCC[C@H]3C(=O)O[C@H](/C(C)=C/[C@@H]3CC[C@@H](O)[C@H](OC)C3)[C@H](C)[C@@H](O)CC1=O)[C@H](C)C[C@@H]2OC. The experiment in a line: Activity of UGT1A4*3 mutant (unknown origin) overexpressed in HEK293 cells assessed as enzyme-mediated glucuronidation after 1 hr by Eadie-Hofstee plot analysis. The class given is ADME, cell-based, Homo sapiens. The method in brief:
(§1)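 Tacrolimus at 25–750 μM was incubated 1 h and glucuronide was measured by LC-MS/MS. A kinetic model was fitted, and Vmax was adjusted for UGT1A4 protein content. Data are mean ± SD of triplicates from three independent experiments.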

Data set [2] is described as follows: Drug metabolism in human intestine assessed as glucuronidation after 1 hr by Eadie-Hofstee plot analysis. Format: ADME, tissue-based. The method in brief: (§2)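 Pooled human intestine microsomes were incubated 1 h with tacrolimus at 25–750 μM. Glucuronide formation was measured by LC-MS/MS, and kinetic parameters came from a selected enzyme kinetic model fit. Data are mean ± SD of triplicate determinations from three independent experiments.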

Data set [3] is described as follows: Drug metabolism in human intestine assessed as glucuronidation at 25 to 750 uM after 1 hr by Eadie-Hofstee plot analysis. Format: ADME, tissue-based. The method in brief:
as §2

In a further data set the test system is Liver microsome. The experiment in a line: Drug metabolism in human liver microsomes assessed as glucuronidation at 200 uM after 16 hrs by LC-MS analysis. The class given is ADME. The method in brief: (§3)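 Microsomes from human liver, kidney and intestine, or from HEK293 cells overexpressing individual UGT1A or UGT2B enzymes, were prepared by differential centrifugation. They were incubated 16 h at 37°C with 200 μM tacrolimus. Tacrolimus glucuronide was detected by LC-MS/MS (C8 column, ammonium acetate/acetic acid–methanol gradient, positive electrospray), with CsA d4 as a marker.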
In general terms: Microsomes from liver hold many membrane-bound enzymes, among them those of drug oxidation.

A short description of data set [4]: Drug metabolism in human intestine microsomes assessed as glucuronidation at 200 uM after 16 hrs by LC-MS analysis. The class given is ADME. The gist of the method: as §3
Data set [5] deals with T1, UDP-glucuronosyltransferase 1A4 (Homo sapiens, UniProt P22310).
T1 sequence (P22310 whole entry): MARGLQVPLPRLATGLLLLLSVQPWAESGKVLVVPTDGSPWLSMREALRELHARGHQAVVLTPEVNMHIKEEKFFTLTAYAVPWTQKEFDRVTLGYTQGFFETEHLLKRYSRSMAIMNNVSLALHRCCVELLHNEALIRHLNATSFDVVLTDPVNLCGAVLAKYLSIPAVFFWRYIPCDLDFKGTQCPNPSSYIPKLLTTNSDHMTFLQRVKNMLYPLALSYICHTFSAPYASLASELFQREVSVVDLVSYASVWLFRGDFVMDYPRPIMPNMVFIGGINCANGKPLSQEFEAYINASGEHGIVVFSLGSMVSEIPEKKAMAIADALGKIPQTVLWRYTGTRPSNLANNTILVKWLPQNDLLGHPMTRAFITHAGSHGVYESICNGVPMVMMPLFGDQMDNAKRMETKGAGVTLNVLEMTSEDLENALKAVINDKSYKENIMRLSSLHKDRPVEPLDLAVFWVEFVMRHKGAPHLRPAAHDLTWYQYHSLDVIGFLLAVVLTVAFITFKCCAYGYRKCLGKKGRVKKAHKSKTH
The experiment in a line: Activity at human recombinant UGT1A4 assessed as enzyme-mediated tacrolimus glucuronide formation at 200 uM after 16 hrs by LC-MS analysis. Format: ADME. The gist of the method: as §3

The target of data set [6] is T2, UDP-glucuronosyltransferase 2B7 (Homo sapiens, UniProt P16662).
T2 sequence (P16662 whole entry): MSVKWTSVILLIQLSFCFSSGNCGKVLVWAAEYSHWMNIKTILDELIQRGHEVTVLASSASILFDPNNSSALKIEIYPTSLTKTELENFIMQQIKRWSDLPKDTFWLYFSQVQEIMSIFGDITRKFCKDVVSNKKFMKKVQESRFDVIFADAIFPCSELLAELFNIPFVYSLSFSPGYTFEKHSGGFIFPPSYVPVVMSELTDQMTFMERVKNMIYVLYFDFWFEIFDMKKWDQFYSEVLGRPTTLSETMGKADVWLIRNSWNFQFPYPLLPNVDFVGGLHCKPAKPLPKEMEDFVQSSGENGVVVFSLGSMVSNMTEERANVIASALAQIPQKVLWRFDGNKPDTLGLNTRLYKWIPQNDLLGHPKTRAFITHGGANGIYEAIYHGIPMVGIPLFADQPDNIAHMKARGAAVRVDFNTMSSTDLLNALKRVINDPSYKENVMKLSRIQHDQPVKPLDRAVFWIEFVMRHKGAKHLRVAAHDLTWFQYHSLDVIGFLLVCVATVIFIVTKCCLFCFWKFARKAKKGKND
The experiment in a line: Drug metabolism in human kidney microsomes assessed as UGT2B7-mediated tacrolimus glucuronide formation at 200 uM after 16 hrs by LC-MS analysis. The class given is ADME. The gist of the method:
as §3

A further data set has as its system UGT1A4*1. The experiment in a line: Activity of UGT1A4*1 mutant (unknown origin) overexpressed in HEK293 cells assessed as enzyme-mediated glucuronidation after 1 hr by Eadie-Hofstee plot analysis. The class given is ADME, cell-based. As to conditions: human, HEK293 cells overexpressing UGT1A4*1. The method in brief:
as §1

Data set [7] in a line: Activity of UGT1A4*1 mutant (unknown origin) overexpressed in HEK293 cells assessed as enzyme-mediated glucuronidation at 25 to 750 uM after 1 hr by Eadie-Hofstee plot analysis. The class given is ADME, cell-based. As to conditions: human, hek293, 1 h. The gist of the method: as §1
Data set [8] concerns the target UDP-glucuronosyltransferase 1A4 (Homo sapiens, UniProt P22310, P24T). The data set is described as follows: Activity of UGT1A4*2 mutant (unknown origin) overexpressed in HEK293 cells assessed as enzyme-mediated glucuronidation at 25 to 750 uM after 1 hr by Eadie-Hofstee plot analysis. The class given is ADME, cell-based. Particulars: hek293, 1 h. The gist of the method:
as §1

Data set [9] deals with UDP-glucuronosyltransferase 1A4 (Homo sapiens, UniProt P22310, L48V). The data set is described as follows: Activity of UGT1A4*3 mutant (unknown origin) overexpressed in HEK293 cells assessed as enzyme-mediated glucuronidation at 25 to 750 uM after 1 hr by Eadie-Hofstee plot analysis. The class given is ADME, cell-based. Particulars: hek293, 1 h. The gist of the method:
as §1

The subject of the next data set is UGT1A4*4. The data set is described as follows: Activity of UGT1A4*4 mutant (unknown origin) overexpressed in HEK293 cells assessed as enzyme-mediated glucuronidation after 1 hr by Eadie-Hofstee plot analysis. Format: ADME, cell-based. Particulars: human, HEK293 cells overexpressing UGT1A4*4. The method in brief:
as §1

The nature of data set [10]: Activity of UGT1A4*4 mutant (unknown origin) overexpressed in HEK293 cells assessed as enzyme-mediated glucuronidation at 25 to 750 uM after 1 hr by Eadie-Hofstee plot analysis. Format: ADME, cell-based. Particulars: human, hek293, 1 h. The method in brief:
as §1

Data set [11] has as its system C=CC[C@@H]1/C=C(\C)C[C@H](C)C[C@H](OC)[C@H]2O[C@@](O)(C(=O)C(=O)N3CCCC[C@H]3C(=O)O[C@H](/C(C)=C/[C@@H]3CC[C@@H](O)[C@H](OC)C3)[C@H](C)[C@@H](O)CC1=O)[C@H](C)C[C@@H]2OC. The experiment in a line: Activity of UGT1A4*2 mutant (unknown origin) overexpressed in HEK293 cells assessed as enzyme-mediated glucuronidation after 1 hr by Eadie-Hofstee plot analysis. Format: ADME, cell-based, Homo sapiens. The method in brief:
as §1

The values that follow come from ChEMBL document CHEMBL3526068, “In vitro investigation of human UDP-glucuronosyltransferase isoforms responsible for tacrolimus glucuronidation: predominant contribution of UGT1A4” (Drug Metab Dispos, 2011).

Sequence of UDP-glucuronosyltransferase 1A4 (Homo sapiens, UniProt P22310, P24T) (P22310 whole entry P24T): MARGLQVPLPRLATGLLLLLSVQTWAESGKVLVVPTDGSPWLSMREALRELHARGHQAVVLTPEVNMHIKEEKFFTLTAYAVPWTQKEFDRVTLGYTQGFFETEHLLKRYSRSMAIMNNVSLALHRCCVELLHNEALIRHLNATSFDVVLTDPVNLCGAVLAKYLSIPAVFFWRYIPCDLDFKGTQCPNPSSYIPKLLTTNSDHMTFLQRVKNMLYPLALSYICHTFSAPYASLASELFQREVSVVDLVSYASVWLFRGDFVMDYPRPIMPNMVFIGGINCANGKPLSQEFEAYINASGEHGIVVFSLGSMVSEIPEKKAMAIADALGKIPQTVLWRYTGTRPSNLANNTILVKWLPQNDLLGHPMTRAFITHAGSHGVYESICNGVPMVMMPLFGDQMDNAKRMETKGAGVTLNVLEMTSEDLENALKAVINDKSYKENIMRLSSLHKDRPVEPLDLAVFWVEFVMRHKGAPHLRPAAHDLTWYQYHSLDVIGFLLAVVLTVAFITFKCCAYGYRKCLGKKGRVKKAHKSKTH
Sequence of UDP-glucuronosyltransferase 1A4 (Homo sapiens, UniProt P22310, L48V) (P22310 29-534 L48V limits assumed): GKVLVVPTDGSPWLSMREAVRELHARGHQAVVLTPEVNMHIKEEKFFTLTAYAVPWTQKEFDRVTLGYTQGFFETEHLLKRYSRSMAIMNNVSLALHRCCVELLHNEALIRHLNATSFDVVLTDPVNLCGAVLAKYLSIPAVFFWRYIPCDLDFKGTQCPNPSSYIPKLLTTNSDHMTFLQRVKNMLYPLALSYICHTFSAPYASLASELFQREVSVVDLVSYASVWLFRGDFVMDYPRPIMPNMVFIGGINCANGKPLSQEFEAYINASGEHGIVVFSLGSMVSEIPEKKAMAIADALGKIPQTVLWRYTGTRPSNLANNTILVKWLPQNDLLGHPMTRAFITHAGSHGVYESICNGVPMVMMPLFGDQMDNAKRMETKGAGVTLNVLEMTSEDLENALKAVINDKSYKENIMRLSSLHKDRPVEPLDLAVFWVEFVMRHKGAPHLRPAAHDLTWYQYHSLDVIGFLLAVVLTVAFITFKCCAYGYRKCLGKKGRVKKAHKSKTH

In general, Km refers to the concentration of substrate that gives half-maximal velocity. As for “UDP-glucuronosyltransferase 1A4 (Homo sapiens; L48V)”, the Michaelis-Menten constant (Km) in [1] was determined as 126 µM.

Regarding `C=CC[C@@H]1/C=C(\C)C[C@H](C)C[C@H](OC)[C@H]2O[C@@](O)(C(=O)C(=O)N3CCCC[C@H]3C(=O)O[C@H](/C(C)=C/[C@@H]3CC[C@@H](O)[C@H](OC)C3)[C@H](C)[C@@H](O)CC1=O)[C@H](C)C[C@@H]2OC` [TACROLIMUS ANHYDROUS], the Michaelis-Menten constant (Km) at 1 h in [2] came to 51.8 µM; in the data set with UGT1A4*1, 91 µM; in the data set with UGT1A4*4, 101 µM. Moreover, the Vmax in data set [3] is reported as 0.04 area/min/mg; in data set [7], 1.65 area/min/mg; in data set [8], 1.65 area/min/mg; in [9], 2.23 area/min/mg; in data set [10] it was 3.14 area/min/mg. The Drug metabolism result with Liver microsome was “metabolite_detected”; in data set [4] it was “metabolite_detected”; in data set [5], “metabolite_detected”; in data set [6] it was “metabolite_not_detected”.

Consider “UDP-glucuronosyltransferase 1A4 (Homo sapiens; P24T)”, for which the Km in data set [11] was 114 µM.
